Published values gathered from unrelated publications.
Compare with care: the assays were run in different laboratories. pEC50, pIC50: −log10 of the molar value.
Organism: Plasmodium falciparum
Effect on: parasite growth

For C[C@H]1Cc2c([nH]c3cc(Cl)c(F)cc23)[C@@]2(N1)C(=O)Nc1ccc(Cl)cc12, the pEC50 was 9.15 (3D7; 72 h; blood stage).
The pEC50 of COc1cc(/C=C/C(=O)C(=Cc2ccccc2)C(=O)/C=C/c2ccc(O)c(OC)c2)ccc1O is reported as 5.42 (3D7; blood stage).
For Cc1ccc(Oc2ccc(NC(=O)CNc3ccccc3N3CCCCC3=O)cc2)cc1, the pEC50 was 5.60 (3D7; 72 h; blood stage).
For COc1cc(/C=C/c2cc(/C=C/c3ccc(O)c(OC)c3)n(-c3ccc(Cl)cc3Cl)n2)ccc1O, the pEC50 was 5.48 (3D7; blood stage).
Cc1[nH]c(/C=C2\N=C(c3ccc[nH]3)C=C2OC(C)C)cc1Cc1ccc(Cl)cc1 gave a pIC50 of 8.43 (SYBR Green; D6; 72 h; blood stage).
CCCN(c1ccc(C)cc1)c1ccc(NC(=O)CN(C)c2ccccc2N2CCCC2=O)cc1 gave a pEC50 of 8.00 (3D7; 72 h; blood stage).
For COc1cc(C=C(C(=O)/C=C/c2ccc(O)c(OC)c2)C(=O)/C=C/c2ccc(O)c(OC)c2)ccc1O, the pEC50 was 5.75 (3D7; blood stage).
Cc1nnc(-c2ccc3ccn(CC(=O)Nc4cccnc4)c3c2)o1 gave a pEC50 of 5.32 to 5.37 (3D7; 72 h; blood stage).
CCC1=C(CC)/C(=C/c2[nH]c(Cc3ccc(OC(F)(F)F)cc3)cc2Cc2ccc(OC(F)(F)F)cc2)N=C1c1ccc[nH]1 gave a pIC50 of 5.69 (SYBR Green; D6; 72 h; blood stage).
For CCN(c1ccc(C)cc1)c1ccc(NC(=O)CN(C)c2ccccc2N2CCCC2=O)cc1, the pEC50 was 7.72 (3D7; 72 h; blood stage).
The pIC50 of CCN(CC)CCOc1ccc2c(c1)C(=O)c1cc(OCCN(CC)CC)ccc1-2 is reported as 6.19 (NF54; blood stage).
With COC1=CC(c2ccc[nH]2)=N/C1=C\c1[nH]c(-c2ccccc2)cc1-c1ccccc1 the pIC50 was 7.78 (SYBR Green; D6; 72 h; blood stage).
With N#Cc1ccc(Oc2ccc(NC(=O)CNc3ccccc3N3CCCC3=O)cc2)cc1 the pEC50 was 5.85 (3D7; 72 h; blood stage).
With COc1cc(/C=C/C(=O)C(=Cc2cccc(O)c2)C(=O)/C=C/c2ccc(O)c(OC)c2)ccc1O the pEC50 was 5.94 (3D7; blood stage).
With Cc1ccc(N(CC2=NCCN2)c2cccc(O)c2)cc1 the pIC50 was 5.75 (SYBR Green; 3D7; blood stage).
For Cc1ccc(N(C)c2ccc(NC(=O)CN(C)c3ccccc3N3CCCC3=O)cn2)cc1, the pEC50 was 7.89 (3D7; 72 h; blood stage).
With COC1=CC(c2ccc[nH]2)=N/C1=C\c1cc(Cc2ccc(OC)cc2)c(-c2ccc(OC)cc2)[nH]1 the pIC50 was 7.05 (SYBR Green; D6; 72 h; blood stage).
The inhibition of COc1cc(NC(C)CCCN)c2ncccc2c1 (stereo not drawn) is reported as 100% (100 µM; gametocyte).
CCN(c1ccc(C)cc1)c1ccc(NC(=O)CN(C)c2ccccc2N2CCCC2=O)cn1 gave a pEC50 of 8.40 (3D7; 72 h; blood stage).
With COC1=CC(c2ccc[nH]2)=N/C1=C\c1[nH]c(C(=O)O)cc1Cc1ccc(Cl)cc1 the pIC50 was less than 5.60 (SYBR Green; D6; 72 h; blood stage).
The pEC50 of Cc1ccc(N(C)c2ccc(NC(=O)CN(C)c3cc(F)ccc3N3CCCC3=O)cc2)cc1 is reported as 7.47 (3D7; 72 h; blood stage).
COC1=CC(c2ccc[nH]2)=N/C1=C\c1cc(Cc2ccc(OC(F)(F)F)cc2)c(C)[nH]1 gave a pIC50 of 8.50 (SYBR Green; D6; 72 h; blood stage).
Cc1ccc(N(C)c2ccc(NC(=O)CN(C)c3ccccc3N3CCCC3=O)cc2)nc1 gave a pEC50 of 5.40 (3D7; 72 h; blood stage).
With CNCC[C@H](Oc1cccc2ccccc12)c1cccs1 the pIC50 was 6.15 (NF54; blood stage).
For Cc1[nH]c(/C=C2\N=C(c3ccc[nH]3)C3=C2OCCO3)cc1Cc1ccc(Cl)cc1, the pIC50 was 7.84 (SYBR Green; D6; 72 h; blood stage).
CCN(CC)CCCC(C)Nc1ccnc2cc(Cl)ccc12 (stereo not drawn) gave a pEC50 of 8.10 (3D7; blood stage).
With CCc1nnc(-c2ccc3ccn(CC(=O)Nc4cc(OC)c(OC)c(OC)c4)c3c2)o1 the pEC50 was 6.71 (DD2; 72 h; blood stage).
For COC1=CC(c2ccc[nH]2)=N/C1=C\c1[nH]c(C)cc1Cc1ccc(OC(F)(F)F)cc1, the pIC50 was 8.61 (SYBR Green; D6; 72 h; blood stage).
For Cc1cc2ccc(-c3cnn(C)c3)cc2n1CC(=O)Nc1ccccc1Cl, the pEC50 was 6.22 (3D7; 72 h; blood stage).
N=C(N)N/N=C/c1c(Cl)cccc1Cl has a pIC50 of 7.40 (SYBR Green; 3D7; blood stage).
